# b-catenin transl: modulators of beta-catenin nuclear translocation, primary screen, imaging, HeLa cells, immunofluorescence, high-content | nuclear translocation activity, % at 5 µM | 190,000 compounds, 0.3% hits;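 active = nuclear translocation activity above 50% at 5 µM, with a well cell count of 50 or more; inconclusive = wells under 50 cells across six images, flagged as toxic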;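 note: per-cell ratio of nuclear to cytoplasmic median beta-catenin stain intensity; plate controls were DMSO negative control for no effect and GSK-3 inhibitor IX positive control for full effect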
#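 System: Human HeLa cells, endogenous beta-catenin | Compound dosing: 5 µM primary, 0.02–20 µM confirmation | Timing: 24 h compound exposure at 37°C, 5% CO2 | Measured by: Fluorescence imaging of beta-catenin antibody stain plus DAPI | Read-out basis: % activation of per-cell nuclear versus cytoplasmic median beta-catenin signal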
# Autophagy HCS: autophagy modulators in MEF cells, primary screen, imaging, high-content, MEF GFP-LC3 | MEF GFP-LC3 puncta imaging; test concentration mostly 10 µM | AID 463193, 2010 | calls only at 10 µM (by protocol) | 190,000 compounds, 0.98% hits;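 active = percentage of spot-positive cells more than 3 SD above its plate mean, without a fluorescence outlier flag or 80% toxicity; inconclusive = no clear call, values can overlap the other calls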;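 note: spot-positive cell cutoff set from DMSO-treated cells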
# Ins promoter up: insulin promoter activators in MIN6 cells, imaging, high-content screening, mouse beta cells | MIN6 insulin promoter-GFP reporter; hits give high values | z-score at 5 µM | 190,000 compounds, 0.3% hits;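 active = z-score above 3 at 5 µM with at least 500 cells counted in the well; inconclusive = wells under 500 cells, flagged as cytotoxic or low count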
# Wee1 degr inh: Wee1 degradation inhibitors, primary screen, cell-based, HeLa, Wee1K328M-luciferase, luminescence; Wee1-like protein kinase (Homo sapiens), P30291; HeLa Luc-Wee1K328M stability; 100% = proteasome inhibitor MG132 effect; reporter increase, % at 5 µM; 220,000 compounds, 1.2% hits; AID 1321, 2008;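 active = activation above the mean of all tested compounds plus 3 SD, set per screening run, cut at about 8.8% in these data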;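 note: cells exposed to compound for 20 h before luminescence read; 0% = DMSO alone and 100% = MG132 at 30 µM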
# MT stabilize HCS: microtubule stabilizers in HeLa cells, primary screen, imaging, high-content imaging. HeLa tubulin immunostaining HCS, 24 h; share of cells brighter than vehicle mean+2SD. % tubulin-high responders, % at 10 µM. 200,000 compounds, 0.83% hits. AID 2205, 2009;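 active = plate Z-score above 3 for both tubulin-high and condensed-nucleus cell shares, with cell loss under 80%, at 10 µM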;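 note: anti alpha tubulin signal scored within the nucleus-defined area of each cell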
# The depositor's hits bear a star; i = inactive; ? = inconclusive; nt = no result given; + = active, no number. Only some compounds are listed: those with a hit (about 2.9% of all), similar ones and a draw of the others.
SMILES,b-catenin transl,Autophagy HCS,Ins promoter up,Wee1 degr inh,MT stabilize HCS
Cc1nn(Cc2ccccc2)c(Cl)c1C(=O)Nc1ccc(OC(F)(F)F)cc1,2,i,-0.94,0,3
COC(=O)C(O)(c1ccc(N(C)C)cc1)C(F)(F)F (stereo not given),0,i,-0.13,-2,1
O=c1[nH]c(=O)n(Cc2ccc(F)cc2)c(O)c1C=NCC1CCCO1 (stereo not given),-4,i,0.73,8.9*,5
C#CCOc1cc(C2C3=C(COC3=O)Nc3cc4c(cc32)OCO4)ccc1OC (stereo not given),80*,i,-0.41,7,13*
COc1ccccc1N1CCN(Cc2cc(C)c(C)cc2O)CC1,-4,i,-0.85,2,2
COC(=O)c1cn(C(=O)c2cccc3ccccc23)c2ccccc12,1,nt,nt,-3,nt
CN1C(=O)CN=C(c2ccccc2)c2cc([N+](=O)[O-])ccc21,-1,nt,-0.46,-3,nt
COc1ccc(CC2(CCc3ccncc3)C(=O)NC(=O)NC2=O)cc1,-1,i,nt,1,2
CCCCCCn1c(O)c(C=Nc2ccccc2N2CCOCC2)c(=O)[nH]c1=S,0,nt,3.2*,6,nt
CCN(CC)c1ccc(CNCCc2ccccc2F)cc1,36,i,-0.13,1,21*
Cc1nn(Cc2ccccc2)c(Cl)c1C(=O)NC1CCCc2ccccc21 (stereo not given),1,+,0.7,1,6
CN1/C(=C\C=C\C2=[N+](C)c3ccc4ccccc4c3C2(C)C)C(C)(C)c2ccccc21,-17,+,?,-4,5
CN(C)CCNC(=O)c1cccn(Cc2cccc(C(F)(F)F)c2)c1=O,-2,+,-0.18,-4,5
COc1ccc(Oc2cc(NC(=O)c3nn(C)cc3[N+](=O)[O-])cc([N+](=O)[O-])c2)cc1,nt,+,-0.81,8,60
COc1cc(CN2CCN(c3cc(C)ccc3C)CC2)ccc1O,nt,+,-8.1,0,2
CCCC/C(=N\O)c1c[nH]c2ccccc12,4,i,0.43,0,3
COc1ccc(C2NCc3ccc4c(c3-n3cccc32)OCO4)cc1O (stereo not given),nt,+,-1.8,1,29*
O=C(C1CC(c2ccc(F)cc2)=NO1)N1CCC2(CC1)OCCO2 (stereo not given),nt,i,nt,2,3
CN(C)c1ccc(C(=O)c2ccc(N(C)C)cc2)cc1,nt,i,-1,4,46*
Nc1ccccc1C(=O)OC1CSC1,nt,i,-0.1,-2,1
CN(C)c1cccc2c(C#N)ccc(N(C)C)c12,1,i,0.68,-1,4
O=C(C1CC(c2ccc(Cl)c(Cl)c2)=NO1)N1CCC2(CC1)OCCO2 (stereo not given),-1,i,1.5,9.8*,3
O=C(NC(C(Cl)Cl)N1CCOCC1)c1ccccc1 (stereo not given),nt,i,0.3,1,1
O=C1NC(=O)C(CCc2ccncc2)(Cc2ccc(OCc3ccccc3)cc2)C(=O)N1,1,nt,-0.08,8.8*,nt
Cc1ccc2c(c1)C1CN(C)CCC1N2C(=O)c1cccnc1Cl (stereo not given),-2,nt,0.37,1,nt
SMILES,b-catenin transl,Autophagy HCS,Ins promoter up,Wee1 degr inh,MT stabilize HCS
NNc1n[nH]c(=S)n1N,3,nt,nt,-2,nt
Cc1ccc2c(c1)C1CN(C)CCC1N2C(=O)c1cn(-c2ccccc2)nc1-c1ccccc1 (stereo not given),-3,+,0.27,1,3
C=C1C(=O)O[C@@H]2C[C@@H](C)[C@@H]3C=CC(=O)[C@@]3(C)[C@@H](OC(=O)CC(=O)O[C@H]3[C@@H]4C(=C)C(=O)O[C@@H]4C[C@@H](C)[C@@H]4C=CC(=O)[C@]43C)[C@H]12,72*,nt,nt,nt,nt
CCCCn1c(O)c(/C=N/N2CCOCC2)c(=O)[nH]c1=S,0,nt,0,-2,nt
C=C1C(=O)O[C@H]2[C@H]1[C@H](OC(=O)CC(=O)O[C@@H]1C[C@@H](C)[C@@H]3C=CC(=O)[C@@]3(C)[C@H]3OC(=O)C(=C)[C@H]13)C[C@@H](C)[C@H]1C=CC(=O)[C@]12C,-2,nt,nt,nt,nt
CNC(=O)c1cccn(Cc2cccc(C(F)(F)F)c2)c1=O,-1,i,0.66,-1,2

# High-throughput results (PubChem)
